Assay results published in ChEMBL document CHEMBL1255304, “In vitro phenotypic susceptibility of human immunodeficiency virus type 2 clinical isolates to protease inhibitors” (Antimicrob Agents Chemother, 2008).

Assays:
[1] = system: Human immunodeficiency virus 2; assay: Antiviral activity against Human immunodeficiency virus type 2 (ISOLATE ROD) after 13 months; format: functional, organism-based; conditions: Human immunodeficiency virus 2, ISOLATE ROD
How it was run: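 Reference strain ROD was tested in the ANRS PBMC assay alongside the clinical isolates, and the 50% inhibitory concentration (IC50) was reported.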

[2] = system: Human immunodeficiency virus 2; assay: Antiviral activity against HIV 2 subtype A clinical isolate expressing 14H-60K/N-65E protease gene sequence from HIV2 infected patient plasma and PBMC obtained before compound treatment measured after 13 months; format: functional, organism-based; conditions: Human immunodeficiency virus 2, subtype A
How it was run: (§1)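 Virus isolated by PBMC coculture from patient samples taken before (T0) or during (T1, T2) protease inhibitor exposure, with protease genes sequenced from plasma and PBMC isolates. Susceptibility was tested in the ANRS PBMC assay, and the 50% inhibitory concentration (IC50) was reported.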

[3] = system: Human immunodeficiency virus 2; assay: Antiviral activity against HIV 2 subtype B clinical isolate expressing 14Y-61N-99L protease gene sequence from HIV2 infected patient plasma and PBMC obtained before compound treatment measured after 13 months; format: functional, organism-based; conditions: Human immunodeficiency virus 2, subtype B\r\n; how it was run: as §1
[4] = system: Human immunodeficiency virus 2; assay: Antiviral activity against HIV 2 subtype A clinical isolate expressing 14H-40D-70K-72R/K-91T/S protease gene sequence from HIV2 infected patient plasma and PBMC obtained before compound treatment measured after 13 months; format: functional, organism-based; conditions: Human immunodeficiency virus 2, subtype A; how it was run: as §1
[5] = system: Human immunodeficiency virus 2; assay: Antiviral activity against HIV 2 subtype A clinical isolate expressing 14H-17D-43T-68N/D protease gene sequence from HIV2 infected patient plasma and PBMC obtained before compound treatment measured after 13 months; format: functional, organism-based; conditions: Human immunodeficiency virus 2, subtype A; how it was run: as §1
[6] = system: Human immunodeficiency virus 2; assay: Antiviral activity against HIV 2 subtype A clinical isolate expressing 10V/I-40D-43I-56V-70K-82F-84V-89V-90M protease gene sequence from HIV2 infected patient plasma and PBMC obtained at T2 during compound treatment measured after 3 months; format: functional, organism-based; conditions: Human immunodeficiency virus 2, subtype A; how it was run: as §1
[7] = system: Human immunodeficiency virus 2; assay: Antiviral activity against HIV 2 subtype A clinical isolate expressing 10I-17D-40D-43I-46V-66V/A-70R/K protease gene sequence from HIV2 infected patient plasma and PBMC obtained before compound treatment measured after 13 months; format: functional, organism-based; conditions: Human immunodeficiency virus 2, subtype A; how it was run: as §1
[8] = system: Human immunodeficiency virus 2; assay: Antiviral activity against HIV 2 subtype A clinical isolate expressing 10I-17D-40D-43I-45K/R-46V-54M-64I/V-69K/R-71V/I-90M protease gene sequence from HIV2 infected patient plasma and PBMC obtained at T1 during compound treatment measured after 13 months; format: functional, organism-based; conditions: Human immunodeficiency virus 2, subtype A; how it was run: as §1
[9] = system: Human immunodeficiency virus 2; assay: Antiviral activity against HIV 2 subtype A clinical isolate expressing 5L/F-14Y/H-17G/D-43T-54I/M-62V/A-70R/K-71I protease gene sequence from HIV2 infected patient plasma and PBMC obtained at T1 during compound treatment measured after 13 months; format: functional, organism-based; conditions: Human immunodeficiency virus 2, subtype A; how it was run: as §1
[10] = Antiviral activity against Human immunodeficiency virus type 1 (BRU ISOLATE) after […]; format: functional; conditions: Human immunodeficiency virus 1
[11] = system: Human immunodeficiency virus 2; assay: Antiviral activity against HIV 2 subtype A clinical isolate expressing 10I-40D-43I-70K-82F-84V-85L-89V-90M-91T/L-98N/K protease gene sequence from HIV2 infected patient plasma and PBMC obtained at T1 during compound treatment measured after 13 months; format: functional, organism-based; conditions: Human immunodeficiency virus 2, subtype A; how it was run: as §1
[12] = system: Human immunodeficiency virus 2; assay: Antiviral activity against HIV 2 subtype B clinical isolate expressing 12T-14Y-19P-40N-41D-61N-62I-96S-99L protease gene sequence from HIV2 infected patient plasma and PBMC obtained before compound treatment measured after 13 months; format: functional, organism-based; conditions: Human immunodeficiency virus 2, subtype B\r\n; how it was run: as §1
[13] = system: Human immunodeficiency virus 2; assay: Antiviral activity against HIV 2 subtype B clinical isolate expressing 14Y-19P-33I-61N-71I-75M-84V-90M protease gene sequence from HIV2 infected patient plasma and PBMC obtained at T1 during compound treatment measured after 13 months; format: functional, organism-based; conditions: Human immunodeficiency virus 2, subtype B\r\n; how it was run: as §1
[14] = system: Human immunodeficiency virus 2; assay: Antiviral activity against HIV 2 subtype H expressing 10I-40P-41Y-60H-63N-70T-73G-89L-92E protease gene sequence from HIV2 infected patient plasma and PBMC obtained before compound treatment measured after 13 months; format: functional, organism-based; conditions: Human immunodeficiency virus 2, subtype H; how it was run: as §1
[15] = system: Human immunodeficiency virus 2; assay: Antiviral activity against HIV 2 subtype B clinical isolate expressing 14Y-19P-61N-64V-71I-90M-95I protease gene sequence from HIV2 infected patient plasma and PBMC obtained at T2 during compound treatment measured after 3 months; format: functional, organism-based; conditions: Human immunodeficiency virus 2, subtype B\r\n; how it was run: as §1
[16] = system: Human immunodeficiency virus 2; assay: Antiviral activity against HIV 2 subtype B clinical isolate expressing 12Q-14R-17G/D-19P-61N-62I-92A protease gene sequence from HIV2 infected patient plasma and PBMC obtained before compound treatment measured after 13 months; format: functional, organism-based; conditions: Human immunodeficiency virus 2, subtype B\r\n; how it was run: as §1
[17] = system: Human immunodeficiency virus 2; assay: Antiviral activity against HIV 2 subtype A clinical isolate expressing 54M-65E-71I-74N-90M protease gene sequence from HIV2 infected patient plasma and PBMC obtained at T1 during compound treatment measured after 13 months; format: functional, organism-based; conditions: Human immunodeficiency virus 2, subtype A; how it was run: as §1
[18] = system: Human immunodeficiency virus 2; assay: Antiviral activity against HIV 2 subtype H expressing 10I-34E-40P-41Y-60H-63N-70T-73G-82F-89L-92E protease gene sequence from HIV2 infected patient plasma and PBMC obtained at T1 during compound treatment measured after 13 months; format: functional, organism-based; conditions: Human immunodeficiency virus 2, subtype H; how it was run: as §1

Compound | IC50 [1] | IC90 [1] | IC50 [2] | IC90 [2] | IC50 [3] | IC90 [3] | IC50 [4] | IC90 [4] | IC50 [5] | IC90 [5] | IC50 [6] | IC90 [6] | IC50 [7] | IC90 [7] | IC50 [8] | IC90 [8] | IC50 [9] | IC50 [10] | IC90 [10] | IC50 [11] | further results
COC(=O)N[C@H](C(=O)N[C@@H](Cc1ccccc1)[C@@H](O)CN(Cc1ccc(-c2ccccn2)cc1)NC(=O)[C@@H](NC(=O)OC)C(C)(C)C)C(C)(C)C [ATAZANAVIR] | 30 nM | 100 nM | 40 nM | 300 nM | 60 nM | 300 nM | 40 nM | 200 nM | 70 nM | 200 nM | 400 nM | 3000 nM | 100 nM | 300 nM | 200 nM | 1800 nM | 300 nM | 7 nM | 30 nM | 40 nM | IC90 [9]: 2100 nM; IC90 [11]: 1300 nM; IC50 [12]: 200 nM; IC90 [12]: 400 nM; IC50 [13]: 2200 nM; IC90 [13]: 17000 nM; IC50 [14]: 100 nM; IC90 [14]: 500 nM; IC50 [15]: 200 nM; IC90 [15]: 1400 nM; IC50 [16]: 30 nM; IC90 [16]: 300 nM; IC50 [17]: 400 nM; IC90 [17]: 1800 nM; IC50 [18]: 1900 nM; IC90 [18]: 15000 nM
CC(C)CN(C[C@@H](O)[C@H](Cc1ccccc1)NC(=O)O[C@H]1CO[C@H]2OCC[C@H]21)S(=O)(=O)c1ccc(N)cc1 [DARUNAVIR] | 5 nM | 20 nM | 10 nM | 30 nM | 2 nM | 10 nM | 4 nM | 20 nM | 9 nM | 30 nM | 1000 nM | 8100 nM | 4 nM | 30 nM | 800 nM | 3000 nM | 600 nM | 4 nM | 9 nM | 500 nM | IC90 [9]: 7300 nM; IC90 [11]: 2400 nM; IC50 [12]: 4 nM; IC90 [12]: 20 nM; IC50 [13]: 500 nM; IC90 [13]: 3900 nM; IC50 [14]: 4 nM; IC90 [14]: 40 nM; IC50 [15]: 700 nM; IC90 [15]: 5100 nM; IC50 [16]: 10 nM; IC90 [16]: 50 nM; IC50 [17]: 200 nM; IC90 [17]: 1400 nM; IC50 [18]: 900 nM; IC90 [18]: 4700 nM
CC(C)(C)NC(=O)[C@@H]1CN(Cc2cccnc2)CCN1C[C@@H](O)C[C@@H](Cc1ccccc1)C(=O)N[C@H]1c2ccccc2C[C@H]1O [INDINAVIR] | 30 nM | 300 nM | 30 nM | 400 nM | 100 nM | 600 nM | 20 nM | 400 nM | < 10 nM | < 10 nM | 11000 nM | 90000 nM | 4 nM | 100 nM | 200 nM | 3100 nM | 18000 nM | 5 nM | 40 nM | 6400 nM | IC90 [11]: 51000 nM; IC50 [12]: 4 nM; IC90 [12]: 20 nM; IC50 [13]: 3800 nM; IC90 [13]: 30000 nM; IC50 [14]: 20 nM; IC90 [14]: 500 nM; IC50 [15]: 12000 nM; IC90 [15]: 95000 nM; IC50 [16]: 400 nM; IC90 [16]: 2600 nM; IC50 [17]: 10000 nM; IC90 [17]: 82000 nM; IC50 [18]: 12000 nM; IC90 [18]: 99000 nM
